The list is not random: actives were taken first. Their share in the collection is about 2.7%.
PAFAH1B2 inh: PAFAH1B2 (human) inhibition; 340,000 tested, 1.2% active; inhibition, % at 3.39 µM; AID 492953; P68402; recombinant PAFAH1B2, FP-rhodamine activity probe, fluorescence polarization;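 active = inhibition above the mean of all tested compounds plus 3 SD, cut at about 24% in these data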;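 also: 0% = enzyme with DMSO and 100% = wells lacking PAFAH1B2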
Target sequence (P68402 whole entry, looked up): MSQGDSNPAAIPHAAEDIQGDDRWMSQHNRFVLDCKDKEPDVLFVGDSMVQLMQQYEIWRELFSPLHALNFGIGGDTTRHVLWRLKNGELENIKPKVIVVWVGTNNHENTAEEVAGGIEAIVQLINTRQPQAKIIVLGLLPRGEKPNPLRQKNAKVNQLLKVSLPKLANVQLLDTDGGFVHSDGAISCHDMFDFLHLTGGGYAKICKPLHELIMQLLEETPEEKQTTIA
ARFGAP1 inh: rat ARFGAP1 inhibition | Arfgap1-stimulated ARF1 GTP hydrolysis, GDP FP detection | inhibition, % at 16.5 µM | Q62848 | AID 651572 | 360,000 tested, 0.26% active;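 active = inhibition above a per-plate limit, mean inhibition of low control wells plus 3 SD, cut at about 25% in these data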;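 also: 0% = DMSO wells with enzyme and 100% = wells lacking Arfgap1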
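Material: rat Arfgap1 GAP domain (His6, aa 1-136), purified enzyme. Also added: human ARF1(Δ1-17)-GTP substrate. Compound dosing: 16.5 µM single point, 1.26% DMSO. Timing: enzyme reaction 120 min at 25 °C after 20 min preincubation. Signal: GDP detection by fluorescence polarization. Read-out basis: percent inhibition of GAP-stimulated GDP formation, scaled between DMSO and no-Arfgap1 medians.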
PAFAH1B3 inh: PAFAH1B3 (human) inhibition; inhibition, % at 3.39 µM; recombinant PAFAH1B3, FP-rhodamine probe, fluorescence polarization; 340,000 tested, 0.28% active; Q15102;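 active = inhibition above the screen-wide average of all tested compounds plus 3 SD, cut at about 25% in these data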;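 also: 0% = enzyme with DMSO only and 100% = wells lacking PAFAH1B3 protein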
PAFAH2 inh: inhibitors of human PAFAH2 | recombinant PAFAH2, FP-rhodamine activity probe, fluorescence polarization | 340,000 tested, 0.99% active | inhibition, % at 3.39 µM | Q99487 | AID 492956;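 active = inhibition above the mean over all tested compounds plus 3 SD, cut at about 30% in these data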;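 also: inhibitors block probe labeling of enzyme so polarization drops; 0% = enzyme with DMSO and 100% = wells lacking PAFAH2 protein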
pPAFAH FP inh: pPAFAH (human) enzyme inhibition | Q13093 | recombinant pPAFAH, FP-rhodamine probe fluorescence polarization | inhibition, % at 3.39 µM | 330,000 tested, 1.5% active | AID 463082;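 active = inhibition above the mean inhibition across the screen plus 3 SD, cut at about 25% in these data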;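 also: inhibitors block binding of the rhodamine activity-based probe so polarization drops; 0% = enzyme with DMSO and 100% = wells lacking pPAFAH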
Target sequence (Q13093 whole entry, looked up): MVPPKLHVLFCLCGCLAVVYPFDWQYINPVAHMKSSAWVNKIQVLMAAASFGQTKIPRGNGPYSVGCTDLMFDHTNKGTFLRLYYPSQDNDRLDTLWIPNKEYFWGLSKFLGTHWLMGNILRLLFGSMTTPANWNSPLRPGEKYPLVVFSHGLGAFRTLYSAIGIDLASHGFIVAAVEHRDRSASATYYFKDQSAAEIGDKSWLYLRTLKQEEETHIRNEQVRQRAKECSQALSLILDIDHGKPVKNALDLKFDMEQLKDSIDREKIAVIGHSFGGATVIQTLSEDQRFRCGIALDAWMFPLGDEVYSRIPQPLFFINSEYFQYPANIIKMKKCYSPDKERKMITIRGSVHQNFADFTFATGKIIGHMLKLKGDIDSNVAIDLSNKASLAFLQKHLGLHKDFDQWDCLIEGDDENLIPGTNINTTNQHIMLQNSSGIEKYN
ASAP1 inh: inhibitors of human ASAP1 ArfGAP activity; 360,000 tested, 0.19% active; Q9ULH1; ASAP1-stimulated ARF1 GTP hydrolysis, GDP FP detection; inhibition, % at 16.5 µM; in the data active = inhibition above about 25%;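 also: 0% = vehicle with enzyme and substrate and 100% = no enzyme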
ASAP1 GAP conf: ASAP1 inhibition confirmed; shares compounds with ASAP1 inh; ASAP1-stimulated Arf1 GTPase, GDP fluorescence polarization; inhibition, % at 16.5 µM; 620 tested, 37% active; AID 624431;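 active = mean inhibition over triplicates exceeds the hit threshold derived for the earlier primary screening run, cut at about 25% in these data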
ARFGAP1 inh conf: confirmation of rat ARFGAP1 inhibitors; inhibition, % at 16.5 µM; ARFGAP1-stimulated ARF1 GTP hydrolysis, GDP tracer FP; shares compounds with ARFGAP1 inh; 890 tested, 30% active;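 active = average inhibition over triplicates above the hit cutoff set in the earlier primary screen, cut at about 25% in these data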;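 also: 0% = Arfgap1 plus ARF1-GTP with DMSO and 100% = wells lacking Arfgap1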
* = called active by the depositor; / = no result given.

SMILES	PAFAH1B2 inh	ARFGAP1 inh	PAFAH1B3 inh	PAFAH2 inh	pPAFAH FP inh	ASAP1 inh	ARFGAP1 inh conf	others
CC1CCc2[nH]c3ccc(C(=O)N(C)CC(=O)Nc4ccccc4Br)cc3c2C1 (stereo not drawn)	18.0	2.6	5.8	2.9	10.8	4.3	/
COc1cc([N+](=O)[O-])ccc1NC(=O)COC(=O)c1ccc(NC(N)=O)cc1	-0.2	29.1*	0.3	-3.3	2.0	14.4	19.7
CCN(CC)CCOC(=O)c1ccc(N/C=C(/C#N)c2nc(-c3ccc4c(c3)OCO4)cs2)cc1	0.1	31.8*	-5.2	8.0	18.5	8.3	72.8*
Clc1ccc2c(N/N=C/c3cccc(Br)c3)ccnc2c1	-3.2	38.1*	-1.0	-4.5	-0.4	16.5	62.6*
O=C(C(Cl)Cl)N1CCN(Cc2ccccc2)CC1	1.5	-9.7	3.6	1.1	0.4	-11.0	/
O=C(OCc1nc2ccccc2s1)c1ccc(Br)s1	1.0	4.4	2.8	16.6	10.9	-11.8	/
COc1cc(NC(=O)c2cc3ccccc3o2)ccc1NC(=O)c1ccco1	4.3	26.9*	3.2	0.8	5.0	-0.7	11.3
O=C(NN=Cc1ccc2c(c1)OCO2)NN=Cc1ccc2c(c1)OCO2	6.9	30.7*	3.4	3.0	/	33.9*	61.5*	ASAP1 GAP conf=71.6*
CCCn1c(C(O)c2ccc(OC)c(OC)c2)nc2ccccc21 (stereo not drawn)	3.9	-0.7	9.7	2.5	-0.1	1.4	/
COc1ccc(NC(=O)Cn2nnc(C(=O)Nc3ccc(F)c(Cl)c3)c2N)cc1	-3.1	27.3*	-0.8	-14.1	-2.8	10.9	35.9*
O=C(CNC(=O)c1cccs1)Nc1ccncc1	4.6	11.5	2.7	10.2	1.4	4.5	/
O=C(CSc1nc2c(c(=O)n1-c1ccc(Br)cc1)SCC2)NCc1ccco1	3.1	29.3*	4.4	6.0	5.3	-3.0	-2.7
CC(=O)N1CCN(c2nc(-c3ccco3)c3c(c2C#N)CC(C)(C)SC3)CC1	4.5	-7.5	1.7	13.7	16.5	-5.1	/
COc1cc2c3nnc(-c4ccc(F)cc4)c-3cn(Cc3ccccc3)c2cc1OC	4.0	36.2*	3.9	-7.0	6.0	79.3*	29.2*	ASAP1 GAP conf=59.8*
O=C(NN=Cc1ccc2c(c1)OCO2)C1CC1	1.5	-3.2	4.7	5.1	/	0.0	/
COc1cc(N)c2ncccc2c1SC	/	-5.7	/	/	/	-12.9	/
COc1cccc(C(=O)OCC(=O)N2CCc3ccccc3C2)c1OC	/	-0.2	/	/	9.7	-4.3	/
COc1ccccc1NC(=O)c1ccc(NC(=O)CSc2nc(N)cc(=O)[nH]2)cc1	5.5	11.0	-0.9	4.8	0.7	3.0	/
CCN(CC)CCNC(=O)c1ccc(NC(=O)c2cc(-c3ccco3)nc3ccccc23)cc1	0.0	25.5*	8.0	0.2	2.8	4.4	1.1
O=C(Nc1ccc(F)c(Cl)c1)c1ccc2sc([C@H]3C[C@H](O)[C@@H](CO)O3)nc2c1	/	24.8*	/	/	/	13.1	4.5
CCOC(=O)C1CSCCS(=O)(=O)N1Cc1cccc(F)c1 (stereo not drawn)	/	-2.2	/	/	/	-9.9	/
O=C(NCc1ccc(Cl)cc1)C(=O)NCC(c1ccco1)N1CCOCC1 (stereo not drawn)	3.6	29.7*	6.3	-2.8	6.8	5.7	3.3
COc1ccccc1N1CCN(C(=O)c2cc3n(n2)C(C(F)(F)F)CC(c2ccco2)N3)CC1 (stereo not drawn)	0.6	29.9*	7.6	-9.2	6.4	0.3	-3.4
O=C(NCC1CCCO1)c1ccc2c(c1)N(Cc1ccccc1)C(=O)CS2 (stereo not drawn)	0.2	15.9	3.5	-1.5	3.9	5.0	/
N#Cc1ccc(CC(C(=O)O)N2Cc3ccccc3C2=O)cc1 (stereo not drawn)	3.0	1.3	2.7	4.8	1.1	-1.4	/
SMILES	PAFAH1B2 inh	ARFGAP1 inh	PAFAH1B3 inh	PAFAH2 inh	pPAFAH FP inh	ASAP1 inh	ARFGAP1 inh conf	others
O=Nc1ccc(Br)cn1	/	6.3	/	/	/	2.6	/
CCCCCCN(C(=O)CCCCCN1C(=O)NC(c2ccc(C3CCCCC3)cc2)C(C(=O)OCc2ccccc2)=C1C)C(C(=O)NCCCC)c1ccc(OCC(=O)OC)c(C(=O)OC)c1 (stereo not drawn)	/	-2.6	/	/	/	-7.6	/
O=C(OCC(=O)N1CCN(C(=O)c2ccco2)CC1)c1cc(-c2ccc(Cl)c(Cl)c2Cl)nc2ccccc12	2.1	36.5*	-3.6	-12.2	-1.1	24.5	44.7*
CC(C)(C)NC(=O)CN1CCN(C(=O)CCl)CC1	1.2	24.8*	6.9	-1.6	-4.0	-1.3	-1.1
O=C(COc1cccc(C(F)(F)F)c1)Nc1ccccc1N1CCCCC1	1.8	13.1	7.6	-4.7	3.7	-8.1	/
Cc1nc(-c2cccc(S(=O)(=O)N3CC(C)CC(C)C3)c2)cs1 (stereo not drawn)	3.3	26.5*	8.5	4.7	1.8	-10.7	2.4
COc1cccc(-c2ccc3c(c2)[C@@H]2C[C@H]4[C@@H](CN2CC3)[C@H](C)ON4C)c1	/	-15.3	/	/	/	-7.9	/
COc1cccc(-c2nnc3sc(-c4ccccn4)nn23)c1	-0.4	41.1*	8.1	-0.8	-2.2	23.5	45.2*
COc1ccc(C(=O)NC(C)C2CC3CCC2C3)cc1 (stereo not drawn)	16.5	-0.9	6.5	3.0	3.4	4.5	/
O=C(OCC(=O)N1CCCC1)c1ccc(OC(F)(F)F)cc1	-4.8	25.0*	-2.4	4.0	1.0	20.4	2.0
Cc1ccccc1C(=O)N1CCN(c2ncccn2)CC1	1.5	69.6*	-1.9	-0.2	-6.2	-9.4	1.7
CC(=O)CCc1ccc(OCC(=O)Nc2cccc(S(=O)(=O)N(C)c3ccccc3)c2)cc1	2.5	-5.7	-2.5	-3.1	/	2.9	/
COc1cc(NC(=O)COc2ccc([N+](=O)[O-])cc2)ccc1NC(=O)c1ccco1	/	58.1*	/	/	/	12.4	74.9*
CC(C)C[C@H]1CN(CCCC[C@H]2CNC(=O)C(=O)N2CC2CCCCC2)C(=O)C(=O)N1CCc1ccccc1	/	30.1*	/	/	/	-13.7	3.3
Oc1ccc(/C=N/Nc2cccc3cccnc23)c(O)c1	7.4	50.6*	18.5	4.7	15.9	3.2	16.0
CCC(=NCc1ccccc1)C1=C(O)C(C(=O)OC)C(C)(C)CC1=O (stereo not drawn)	1.0	-0.7	16.5	-7.5	3.1	2.3	/
C/C(=N\NC(=S)NCc1ccccc1)c1cccs1	3.0	30.2*	10.8	-0.1	13.2	-16.9	1.5
CCn1c(C)c(C(C)=O)c(N2CCN(c3ccc(OC)cc3)CC2)nc1=S	-4.1	40.7*	0.4	9.0	6.8	2.1	2.8
OCCC(N1CCOCC1)C(O)(c1ccccc1)c1ccccc1 (stereo not drawn)	/	-8.8	/	/	/	2.9	/
CCN1C(=O)N[C@H]2C[C@@H](c3ccccc3)[C@@H](C)[C@@H](C(=O)N3CCCC3)C[C@H]21	/	-4.1	/	/	/	-10.0	/
CCSCCOC(=O)C1=C(C)NC(=O)NC1c1cccc(OC)c1OC (stereo not drawn)	-0.9	26.2*	-1.3	3.1	5.3	1.4	1.0

Screens deposited in PubChem by The Scripps Research Institute Molecular Screening Center.
